We go through 4 compounds from PMC10401072 (Cancer discovery, 2023).

Data set [1] deals with pERK in ex vivo CSF1-stimulated peripheral blood monocytes. In words: Patient pharmacodynamic assessment. The arrangement: species or system human. The settings on record: ALK NSCLC patient; 20 mg; 4 hours after dosing on C1D1. The method, boiled down:
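Patient whole blood was shipped refrigerated the same day and processed within a 24 h stability window. Ex vivo stimulation used 9 ng/mL recombinant human M-CSF for 12 min at room temperature, with unstimulated control. Staining with CD45, CD14, ERK1/2 and pERK1/2 (T202/Y204) antibodies ran 30 min in the dark. Flow cytometry excluded doublets and gated CD45+CD14+ monocytes. pERK1/2 MFI was normalized to the unstimulated sample.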

In data set [2] the test system is EML4-ALK fusion-positive NSCLC. The format is in vivo, human. As to conditions: after 6 weeks monotherapy, 20 mg BIW.
Data set [3] deals with KRAS G12D mutant low-grade serous ovarian cancer. In words: Phase 1 trial tumor response. In kind it is in vivo, human. The settings on record: after 6 weeks of monotherapy. The method, boiled down: (§1)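 Tumor response was assessed by CT imaging every 6 weeks per RECIST v1.1 during oral monotherapy (powder in capsule) on the phase I trial.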
A further data set is described as follows: Phase 1 trial safety. In kind it is in vivo, human. As to conditions: single patient, monotherapy followed by combination, first dose level. The method, boiled down: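 Lead-in monotherapy ran 2 cycles/6 weeks. Matched targeted therapy was then added at labeled doses upon radiographic progression, if no ongoing grade ≥3 toxicity or DLT. The SHP2 inhibitor restarted one dose level below the highest safe monotherapy dose. Intrapatient escalation was allowed after 1 cycle. Adverse events were graded by CTCAE v5.0, and dose changes followed a prescribed algorithm.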

Data set [4] has as its system GOPC-ROS1 fusion-positive pancreatic adenocarcinoma. In words: Phase 1 trial tumor response. The format is in vivo, human.
Data set [5] concerns pERK in MIA PaCa-2 tumors. In words: Animal PK/PD study: pERK in tumors. In kind it is in vivo, mouse. The settings on record: single oral dose 30 mg/kg. In outline: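 Female Foxn1nu mice bearing subcutaneous right-flank xenografts (5 × 10^6 cells) grown to about 500 mm3 and randomized by size into groups of three. Each received one 30 mg/kg oral gavage dose in 20% hydroxypropyl-β-cyclodextrin/50 mmol/L citric acid, pH 4. Tumors were taken at 1, 8, 24 and 48 h and lysed in NP-40 buffer. pERK was immunoblotted in 250 μg lysate, normalized to GAPDH and vehicle controls, as POC.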

Data set [6] in a line: Patient pharmacokinetic assessment. The format is in vivo, human. The method, boiled down:
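Compound was given as powder in capsule. Plasma was sampled before treatment and at set intervals after dosing on cycle 1 days 1 and 18 at the starting monotherapy dose. Drug level was measured by a validated LC-MS/MS assay.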

Data set [7] relates to metastatic BRAF V600E colorectal cancer. In words: Phase 1 trial tumor response. In kind it is in vivo, human. The settings on record: after 6 weeks monotherapy; new lesions. In outline:
as §1

The conditions of data set [8]: cited from earlier work.

`Nc1nccc(Sc2cnc(N3CCC4(CC3)Cc3ccccc3[C@H]4N)nn2)c1Cl` [PF-07284892]: the “decrease in pERK levels in peripheral blood monocytes” value in [1] is recorded as 80%. Besides, in data set [2], the “change in target lesions on CT” value is “+50%”. Besides, the “response (RECIST 1.1)” value in data set [2] is on record as “progressive disease”. Besides, the “tumor growth in two target lesions” value in data set [3] is recorded as “+6%”. The “dose-limiting toxicities (DLTs)” value in the data set “Phase 1 trial safety” is listed as “no DLTs”. In addition, in data set [4] (after 6 weeks of monotherapy), the “change in two target lesion liver metastases” value is on record as “+26%”. For the same compound, the “suppression of pERK in tumors” value in data set [5] was “significant suppression”. Besides, the “plasma level of PF-07284892” value was 41 ng/mL in data set [6] (ALK NSCLC patient, 20 mg orally BIW, 4 hours after C1D1 dose); 29 ng/mL in data set [6] (ALK NSCLC patient, 20 mg orally BIW, pre-dose C1D18, 3 days after prior dose); 56 ng/mL in data set [6] (BRAF V600E CRC patient, 20 mg BIW, C1D1); 35 ng/mL in [6] (BRAF V600E CRC patient, 20 mg BIW, C1D18). In data set [7], the “change in target lesions” value is listed as “+43%”.

For the compound `Cc1nc(N2CCC3(CC2)CO[C@@H](C)[C@H]3N)c(CO)nc1Sc1ccnc(N)c1Cl` [RMC-4630], the “monotherapy activity in FIH trials” value in data set [8] is “limited monotherapy activity”.

For `C[C@@H]1OCC2(CCN(c3cnc(Sc4ccnc(N)c4Cl)c(N)n3)CC2)[C@@H]1N` [TNO155], the “monotherapy activity in FIH trials” value in data set [8] was “limited monotherapy activity”.

As for `C[C@H]1CNC(=O)c2cnn3ccc(nc23)N[C@H](C)c2cc(F)ccc2O1` [repotrectinib, reference compound], the “time to progression on previous therapy” value in data set [4] (pre-study therapy, patient history) is given as ~ 10 months.
